# ChEMBL document CHEMBL1132281, “Compounds that activate the mouse melanocortin-1 receptor identified by screening a small molecule library based upon the beta-turn” (J Med Chem, 1999)
# Molecular target: Melanocyte-stimulating hormone receptor (Mus musculus, UniProt Q01727)
# Assay: Agonistic activity against mouse Melanocortin 1 receptor (mMC1R)
# Assay type: functional
# Outline: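 HEK-293 cells (DMEM, 10% fetal calf serum) stably expressing the mouse receptor (pCDNA3, G418 selection) were transfected with a CRE/β-galactosidase reporter. At 48 h post-transfection, cells were stimulated for 6 h in DMEM with 0.1 mg/mL BSA and 0.1 mM IBMX, at 10^-4 to 10^-10 M in triplicate. Lysates were read with ONPG at 37° (OD405), and the data were normalized to protein (OD595) and to forskolin (10^-4 M).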
# Sequence of Melanocyte-stimulating hormone receptor (Q01727 whole entry): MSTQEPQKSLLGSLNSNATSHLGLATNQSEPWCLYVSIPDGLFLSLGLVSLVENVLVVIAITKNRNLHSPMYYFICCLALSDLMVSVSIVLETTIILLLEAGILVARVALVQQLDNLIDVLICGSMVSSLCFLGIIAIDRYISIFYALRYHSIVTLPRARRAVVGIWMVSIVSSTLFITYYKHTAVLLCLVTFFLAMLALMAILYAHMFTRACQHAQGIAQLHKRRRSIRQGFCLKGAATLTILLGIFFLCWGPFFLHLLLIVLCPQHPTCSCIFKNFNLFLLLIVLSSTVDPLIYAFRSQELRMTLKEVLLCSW
row,SMILES,EC50
1,CC(=O)N[C@H](Cc1ccccc1)C(=O)N[C@@H](C)C(=O)N[C@H](Cc1c[nH]c2ccccc12)C(N)=O,> 100 µM
2,CC(=O)N[C@@H](Cc1cnc[nH]1)C(=O)N[C@H](Cc1ccccc1)C(=O)N[C@@H](C)C(=O)N[C@H](Cc1c[nH]c2ccccc12)C(N)=O,> 100 µM
3,CC(=O)N[C@H](Cc1ccccc1)C(=O)N[C@@H](CCCCN)C(=O)N[C@H](Cc1c[nH]c2ccccc12)C(N)=O,> 100 µM
4,CC(=O)N[C@@H](Cc1c[nH]cn1)C(=O)N[C@H](Cc1ccccc1)C(=O)N[C@@H](CCCCN)C(=O)N[C@H](Cc1c[nH]c2ccccc12)C(N)=O,> 100 µM
5,CC(=O)N[C@@H](Cc1c[nH]cn1)C(=O)N[C@H](Cc1ccccc1)C(=O)NCC(=O)N[C@H](Cc1c[nH]c2ccccc12)C(N)=O,> 100 µM

# Now from value to molecule:
row,EC50,SMILES
1,42.5 µM,O=C1[C@H]2CCCN2C(=O)C(Cc2ccc3ccccc3c2)SCCN1CCc1c[nH]c2ccccc12 (stereo not given in full)
2,100 µM,CC(=O)N[C@H](Cc1ccccc1)C(=O)NCC(=O)N[C@H](Cc1c[nH]c2ccccc12)C(N)=O
3,100 µM,CC(=O)N[C@@H](Cc1c[nH]cn1)C(=O)N[C@H](Cc1ccccc1)C(=O)N[C@@H](CCC(N)=O)C(=O)N[C@H](Cc1c[nH]c2ccccc12)C(N)=O
4,100 µM,CC(=O)N[C@H](Cc1ccccc1)C(=O)N[C@@H](CCC(N)=O)C(=O)N[C@H](Cc1c[nH]c2ccccc12)C(N)=O
5,63.4 µM,NCCCC[C@H]1NC(=O)[C@H](Cc2c[nH]c3ccccc23)SCCN(CCc2ccccc2)C1=O
